Measured values as given in ChEMBL document CHEMBL1255564, “A novel series of positive modulators of the AMPA receptor: discovery and structure based hit-to-lead studies” (Bioorg Med Chem Lett, 2010).
≈ marks a conversion by molar mass, not a printed value.

What was measured:
[1] = […]
In short: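 Cells washed in low-Ca buffer (pH 7.4, 2 mM CaCl₂) with 0.625 mM probenecid. Glutamate ± compound added in 20 mM CaCl₂ buffer. Ca²⁺ fluorescence read; pEC50 is the mean of two experiments run in duplicate.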

[2] = Aqueous solubility of the compound; format: physicochemical
[3] = Intrinsic clearance in human liver microsomes; format: ADME, Microsome
[4] = Intrinsic clearance in rat liver microsomes; format: ADME, Microsome
[5] = Clearance in Wistar rat at 2 mg/kg, iv; format: ADME, organism-based; parameters: dose 2 mg/kg, route intravenous; settings: in vivo
[6] = Volume of distribution at steady state in Wistar rat at 2 mg/kg, iv; format: ADME, organism-based; parameters: dose 2 mg/kg, route intravenous; settings: in vivo, read-out: Vdss
[7] = Half life in Wistar rat at 2 mg/kg, iv; format: ADME, organism-based; parameters: dose 2 mg/kg, route intravenous; settings: in vivo
[8] = Permeability from basolateral to apical side of human Caco-2 cells; format: ADME, cell-based; settings: read-out: permeability
[9] = Permeability from apical to basolateral side of human Caco-2 cells; format: ADME, cell-based; settings: read-out: permeability

pEC50 [1]	SMILES	other results
6.6	O=C(Cn1nc(C(F)(F)F)c2c1CCCC2)Nc1sc2c(c1C(=O)N[C@@H]1CCNC1)CCCC2	
< 4.5	NC(=O)c1c(NC(=O)Cn2c(C(F)(F)F)nc3ccccc32)sc2c1CCCC2	
5.5	NC(=O)c1c(CO)csc1NC(=O)Cn1nc(C(F)(F)F)c2c1CCCC2	
6.2	O=C(Cn1nc(C(F)(F)F)c2c1CCCC2)Nc1sc2c(c1C(=O)NCC1CNC1)CCCC2	
6.2	O=C(Cn1nc(C(F)(F)F)c2c1CCCC2)Nc1sc2c(c1C(=O)NC1CC1)CCCC2	
7	CS(=O)(=O)NCCNC(=O)c1c(NC(=O)Cn2nc(C(F)(F)F)c3c2CCCC3)sc2c1CCCC2	
6.7	NC(=O)c1c(NC(=O)Cn2nc(C(F)(F)F)c3c2CCCC3)sc2c1CCCC2	
5.2	CN(C)CCNC(=O)c1c(NC(=O)Cn2nc(C(F)(F)F)c3c2CCCC3)sc2c1CCCC2	
5.2	NC(=O)c1ccsc1NC(=O)Cn1nc(C(F)(F)F)c2c1CCCC2	solubility [2]: 10 µg/mL (≈ 26.9 µM)
6.1	Cc1sc(NC(=O)Cn2nc(C(F)(F)F)c3c2CCCC3)c(C(N)=O)c1C	
5.3	NC(=O)c1c(NC(=O)Cn2nc(C(F)(F)F)c3c2CCCC3)sc2c1CCNC2	
< 4.5	Cc1cc(C)n(CC(=O)Nc2sc3c(c2C(N)=O)CCCC3)n1	
6.7	NC(=O)c1c(NC(=O)Cn2nc(C(F)(F)F)c3c2CCCC3)sc2c1CCOC2	microsomal CLint [3]: > 270 µL/min/mg
5.8	NC(=O)c1c(NC(=O)Cn2nc(C(F)(F)F)cc2C(F)(F)F)sc2c1CCCC2	microsomal CLint [4]: 200 µL/min/mg; solubility [2]: < 1 µg/mL; microsomal CLint [3]: 174 µL/min/mg
5.3	NC(=O)c1c(NC(=O)Cn2ccc(C(F)(F)F)n2)sc2c1CCCC2	
6.2	CCc1c(C)sc(NC(=O)Cn2nc(C(F)(F)F)c3c2CCCC3)c1C(N)=O	
5.9	NCCCCNC(=O)c1c(NC(=O)Cn2nc(C(F)(F)F)c3c2CCCC3)sc2c1CCCC2	
6.4	NCCCNC(=O)c1c(NC(=O)Cn2nc(C(F)(F)F)c3c2CCCC3)sc2c1CCCC2	clearance [5]: 21 mL/min/kg; microsomal CLint [4]: 77 µL/min/mg; Vd [6]: 3.8 L/kg; microsomal CLint [3]: 17 µL/min/mg; half-life [7]: 3.2 h; Papp B→A [8]: 5.5 ×10⁻⁶ cm/s; Papp A→B [9]: 3.4 ×10⁻⁶ cm/s
5.8	O=C(Cn1nc(C(F)(F)F)c2c1CCCC2)Nc1sc2c(c1C(=O)N[C@H]1CCNC1)CCCC2	
6.5	CCNC(=O)c1c(NC(=O)Cn2nc(C(F)(F)F)c3c2CCCC3)sc2c1CCCC2	
6.5	O=C(Cn1nc(C(F)(F)F)c2c1CCCC2)Nc1sc2c(c1C(=O)NC1CNC1)CCCC2	
5.7	CNCCNC(=O)c1c(NC(=O)Cn2nc(C(F)(F)F)c3c2CCCC3)sc2c1CCCC2	
6.4	NC(=O)c1c(NC(=O)Cn2nc(C(F)(F)F)c3cnccc32)sc2c1CCCC2	microsomal CLint [4]: 91 µL/min/mg
7.3	O=C(Cn1nc(C(F)(F)F)c2c1CCCC2)Nc1sc2c(c1C(=O)NCCO)CCCC2	
5.8	NCCNC(=O)c1c(NC(=O)Cn2nc(C(F)(F)F)c3c2CCCC3)sc2c1CCCC2	
